Assay type in all cases: functional
The test system of assay [1] is Staphylococcus aureus. Kind of assay: Minimum inhibitory concentration against Staphylococcus aureus UC-76. In a few lines:
(§1)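 Standard microdilution method against a panel of five Gram-negative and five Gram-positive bacterial strains. The MIC (µg/mL) was recorded for each strain.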

The species entered for assay [2] is Mus musculus. The assay can be described thus: Median protective dose determined in acute lethal system infection caused by Escherichia coli vogel in CD-1 mice (single dose perorally). The conditions noted are these: po, read-out: PD50. In a few lines: (§2)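 Acute lethal systemic infection in female Charles River CD-1 mice; compound given once, orally (po) or subcutaneously (sc), at the time of challenge. Median protective dose (PD50, mg/kg) derived from survival.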

In assay [3] the test system is Staphylococcus aureus. The assay can be described thus: Minimum inhibitory concentration against Staphylococcus aureus H-228. In a few lines: as §1
Assay [4] deals with Escherichia coli. The assay can be described thus: Minimum inhibitory concentration against Escherichia coli Vogel. In a few lines:
as §1

For assay [5], the system named is Klebsiella pneumoniae. The assay can be described thus: Minimum inhibitory concentration against Klebsiella pneumoniae MGH-2. In a few lines: as §1
Assay [6] deals with Providencia rettgeri. The assay can be described thus: Minimum inhibitory concentration against Providencia rettgeri M-1771. The essentials:
as §1

The species entered for assay [7] is Mus musculus. Kind of assay: Median protective dose determined in acute lethal system infection caused by Streptococcus pyogenes C-203 in CD-1 mice (single dose perorally). The note with it: po, read-out: PD50. In a few lines:
as §2

Assay [8] concerns Enterobacter cloacae. Kind of assay: Minimum inhibitory concentration against […] MA-2646. The essentials:
as §1

Assay [9] concerns Mus musculus. The assay can be described thus: Median protective dose determined in acute lethal system infection caused by Escherichia coli vogel in CD-1 mice (single dose sc). The note with it: read-out: PD50. The essentials:
as §2

In assay [10] the test system is Pseudomonas aeruginosa. Kind of assay: Minimum inhibitory concentration against Pseudomonas aeruginosa UI-18. In a few lines: as §1
Assay [11] deals with Streptococcus pneumoniae. Kind of assay: Minimum inhibitory concentration against Streptococcus pneumoniae SV-1. The essentials:
as §1

Assay [12] relates to Enterococcus faecalis. The assay can be described thus: Minimum inhibitory concentration against […] MGH-2. The essentials:
as §1

For assay [13], the system named is Streptococcus pyogenes. Kind of assay: Minimum inhibitory concentration against Streptococcus pyogenes C-203. The essentials:
as §1

In assay [14] the test system is Mus musculus. The assay can be described thus: Median protective dose determined in acute lethal system infection caused by Streptococcus pyogenes C-203 in CD-1 mice (single dose sc). The conditions noted are these: read-out: PD50. In a few lines:
as §2

[15] abbreviates: Staphylococcus aureus, read-out: MIC.
[16] abbreviates: Escherichia coli, read-out: MIC.
The mark [17] stands for this setting: Klebsiella pneumoniae, read-out: MIC.
Where [18] appears, read: Providencia rettgeri, read-out: MIC.
[19] abbreviates: Enterobacter cloacae, read-out: MIC.
[20] abbreviates: Pseudomonas aeruginosa, read-out: MIC.
The mark [21] stands for this setting: Streptococcus pneumoniae, read-out: MIC.
The mark [22] stands for this setting: Enterococcus faecalis, read-out: MIC.
The mark [23] stands for this setting: Streptococcus pyogenes, read-out: MIC.

≈ marks a conversion by molar mass, not a printed value.

As for `NC1CN(c2c(F)cc3c(=O)c(C(=O)O)cn(C4CC4)c3c2F)CC1c1ccccc1` (trans isomer), the minimal inhibitory concentration (MIC) came to 0.013 µg/mL (≈ 0.0306 µM) in assay [1] (setting [15]); 0.025 µg/mL (≈ 0.0588 µM) in [3] (setting [15]); 0.025 µg/mL (≈ 0.0588 µM) in [4] (setting [16]); 0.05 µg/mL (≈ 0.118 µM) in assay [5] (setting [17]); 0.1 µg/mL (≈ 0.235 µM) in assay [6] (setting [18]); 0.025 µg/mL (≈ 0.0588 µM) in assay [8] (setting [19]). The MIC in assay [10] (setting [20]) amounted to 0.8 µg/mL (≈ 1.88 µM); in [11] (setting [21]), 0.1 µg/mL (≈ 0.235 µM); in assay [12] (setting [22]) it was 0.1 µg/mL (≈ 0.235 µM); in [13] (setting [23]) it was 0.1 µg/mL (≈ 0.235 µM). The ED50 worked out at 15.5 mg/kg in assay [2], 10 mg/kg in [7], 7 mg/kg in assay [9] and 1.6 mg/kg in assay [14].

Turning to `COc1ccccc1C1CN(c2nc3c(cc2F)c(=O)c(C(=O)O)cn3C2CC2)CC1N` (stereo in doubt), the minimal inhibitory concentration (MIC) was found to be 0.05 µg/mL (≈ 0.114 µM) in assay [1]; 0.1 µg/mL (≈ 0.228 µM) in [3]; 0.2 µg/mL (≈ 0.456 µM) in assay [4]; 0.4 µg/mL (≈ 0.912 µM) in assay [5]; 0.8 µg/mL (≈ 1.82 µM) in assay [6]; 0.2 µg/mL (≈ 0.456 µM) in [8]. For the same compound, the MIC in assay [10] came to 3.1 µg/mL (≈ 7.07 µM); in assay [11], 0.1 µg/mL (≈ 0.228 µM); in [12] it was 0.2 µg/mL (≈ 0.456 µM); in assay [13], 0.2 µg/mL (≈ 0.456 µM). In addition, the ED50 in assay [2] came out at 37 mg/kg; in assay [7], 44 mg/kg; in assay [9], 28 mg/kg; in [14], 22 mg/kg.

As for `CC(C)c1ccc(C2CN(c3c(F)cc4c(=O)c(C(=O)O)cn(C5CC5)c4c3F)CC2N)cc1` (trans isomer), the minimum inhibitory concentration (MIC) in [1] (setting [15]) is 0.025 µg/mL (≈ 0.0535 µM); in assay [3] (setting [15]), 0.05 µg/mL (≈ 0.107 µM); in assay [4] (setting [16]) it was 0.4 µg/mL (≈ 0.856 µM); in [5] (setting [17]) it was 0.4 µg/mL (≈ 0.856 µM); in assay [6] (setting [18]), 0.4 µg/mL (≈ 0.856 µM); in assay [8] (setting [19]), 0.4 µg/mL (≈ 0.856 µM). Further, the minimal inhibitory concentration (MIC) in [10] (setting [20]) worked out at 3.1 µg/mL (≈ 6.63 µM); in [11] (setting [21]) it was 0.2 µg/mL (≈ 0.428 µM); in assay [12] (setting [22]), 0.2 µg/mL (≈ 0.428 µM); in assay [13] (setting [23]), 0.2 µg/mL (≈ 0.428 µM). For the same compound, the ED50 stood at 100 mg/kg in assay [7] and 90 mg/kg in assay [14].

(Values after ChEMBL document CHEMBL1126564, “Synthesis and antimicrobial evaluation of a series of 7-[3-amino (or aminomethyl)-4-aryl (or cyclopropyl)-1-pyrrolidinyl]-4-quinolone- and -1,8-naphthyridone-3-carboxylic acids” (1993).)
